# ChEMBL document CHEMBL3774312, “5-Substituted 3-isopropyl-7-[4-(2-pyridyl)benzyl]amino-1(2)H-pyrazolo[4,3-d]pyrimidines with anti-proliferative activity as potent and selective inhibitors of cyclin-dependent kinases” (Eur J Med Chem, 2016)
# Calls of active or inactive are those of the source. The rule behind the calls is not given here.
# Columns and labels:
# MCF7 [1] = assay: Cytotoxicity against human MCF7 cells assessed as reduction in cell viability after 72 hrs by calcein AM staining based fluorescence assay; format: functional; settings: for IC50: MCF7, 72 h
# Summary of the method: (§1)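 Cells were grown in DMEM with 10% FBS, penicillin and streptomycin at 37 °C in 5% CO2. Three doses were tested in triplicate for 72 h.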
# [2] = Cytotoxicity against human G361 cells assessed as reduction in cell viability after 72 hrs by calcein AM staining based fluorescence assay; format: functional; settings: G-361, 72 h; summary of the method: as §1
# MCF7 [3] = assay: Cell cycle arrest in BrdU pulse-labelled human MCF7 cells assessed as accumulation at subG1 phase at 500 to 5000 nM after 24 hrs by propidium iodide staining based flow cytometry; format: functional
# [4] = target: Cyclin-dependent kinase 2/cyclin E1 (Homo sapiens, UniProt P24941); assay: Inhibition of CDK2/Cyclin E (unknown origin) expressed in sf9 cells using histone H1 as substrate in presence of [gamma33P]-ATP; format: cell-based
# MCF7 [5] = assay: Cell cycle arrest in BrdU pulse-labelled human MCF7 cells assessed as accumulation at late S phase at 500 to 5000 nM after 24 hrs by propidium iodide staining based flow cytometry; format: functional
# MCF7 [6] = assay: Cell cycle arrest in BrdU pulse-labelled human MCF7 cells assessed as accumulation at late G2/M phase at 500 to 5000 nM after 24 hrs by propidium iodide staining based flow cytometry; format: functional
# [7] = (§2) Cytotoxicity against human HCT116 cells assessed as reduction in cell viability after 72 hrs by calcein AM staining based fluorescence assay; format: functional; settings: HCT-116, 72 h
# Summary of the method: (§3)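 Cells were grown in DMEM with 10% FBS, penicillin and streptomycin at 37 °C in 5% CO2. Three doses were tested in triplicate for 72 h. Live cells were read by Calcein AM fluorescence at 485/538 nm.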
# HCT-116 = assay: as §2; format: functional; summary of the method: as §3
# MCF7 [8] = assay: Cell cycle arrest in BrdU pulse-labelled human MCF7 cells assessed as decrease in cells at S phase at 500 to 5000 nM after 24 hrs by propidium iodide staining based flow cytometry; format: functional
# K562 = assay: Cytotoxicity against human K562 cells assessed as reduction in cell viability after 72 hrs by calcein AM staining based fluorescence assay; format: functional; settings: K562, 72 h; summary of the method: as §1
# [9] = target: Cyclin-dependent kinase 5 (Homo sapiens, UniProt Q00535); assay: Inhibition of CDK5 (unknown origin) using histone H1 as substrate in presence of [gamma33P]-ATP
# MCF7 [10] = assay: Cell cycle arrest in BrdU pulse-labelled human MCF7 cells assessed as accumulation at late G2/M phase at 8 to 250 nM after 24 hrs by propidium iodide staining based flow cytometry; format: functional
# MCF7 [11] = assay: Cell cycle arrest in BrdU pulse-labelled human MCF7 cells assessed as accumulation at subG1 phase at 8 to 250 nM after 24 hrs by propidium iodide staining based flow cytometry; format: functional
# MCF7 [12] = assay: Cell cycle arrest in BrdU pulse-labelled human MCF7 cells assessed as accumulation at late S phase at 8 to 250 nM after 24 hrs by propidium iodide staining based flow cytometry; format: functional
# MCF7 [13] = assay: Cell cycle arrest in BrdU pulse-labelled human MCF7 cells assessed as decrease in cells at S phase at 8 to 250 nM after 24 hrs by propidium iodide staining based flow cytometry; format: functional
# MCF7 [14] = assay: Cell cycle arrest in BrdU pulse-labelled human MCF7 cells assessed as accumulation at subG1 phase at 2500 to 20000 nM after 24 hrs by propidium iodide staining based flow cytometry; format: functional
# MCF7 [15] = assay: Cell cycle arrest in BrdU pulse-labelled human MCF7 cells assessed as accumulation at late G2/M phase at 2500 to 20000 nM after 24 hrs by propidium iodide staining based flow cytometry; format: functional
# MCF7 [16] = assay: Cell cycle arrest in BrdU pulse-labelled human MCF7 cells assessed as accumulation at late S phase at 2500 to 20000 nM after 24 hrs by propidium iodide staining based flow cytometry; format: functional
# MCF7 [17] = assay: Cell cycle arrest in BrdU pulse-labelled human MCF7 cells assessed as decrease in cell at S phase at 2500 to 20000 nM after 24 hrs by propidium iodide staining based flow cytometry; format: functional
# [18] = target: Cyclin-dependent kinase 2 (Homo sapiens) (UniProt P24941); assay: Inhibition of CDK2 in human G361 cells assessed as reduction in phosphorylation of RNA polymerase 2 at C-terminus at 2.4 to 24 uM incubated for 24 hrs by immunoblotting analysis; format: cell-based; settings: G-361
# Summary of the method: (§4)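 Treated G361 cells were lysed in Laemmli buffer, run on SDS-PAGE and blotted to nitrocellulose. Blots were probed overnight with antibodies to RNA polymerase II phosphorylated at S5 and S2, and to total RNA polymerase II (ARNA-3). Peroxidase secondaries were then applied and signal was detected by ECL with a CCD camera.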
# G-361 [19] = assay: Induction of apoptosis in human G361 cells assessed as caspase7 activation using Ac-DEVD-AMC as substrate at IC50 preincubated for 24 hrs followed by substrate addition measured after 3 hrs by fluorescence assay; format: functional, cell-based
# G-361 [20] = assay: Induction of apoptosis in human G361 cells assessed as caspase3 activation using Ac-DEVD-AMC as substrate at 5 times IC50 preincubated for 24 hrs followed by substrate addition measured after 3 hrs by fluorescence assay; format: functional, cell-based
# [21] = target: Cyclin-dependent kinase 2 (Homo sapiens) (UniProt P24941); assay: Inhibition of CDK2 in human G361 cells assessed as reduction in phosphorylation of RNA polymerase 2 at C-terminus at 1.5 to 15 uM incubated for 24 hrs by immunoblotting analysis; format: cell-based; settings: G-361; summary of the method: as §4
# G-361 [22] = assay: Induction of apoptosis in human G361 cells assessed as caspase7 activation using Ac-DEVD-AMC as substrate at 5 times IC50 preincubated for 24 hrs followed by substrate addition measured after 3 hrs by fluorescence assay; format: functional, cell-based
# G-361 [23] = assay: Induction of apoptosis in human G361 cells assessed as caspase3 activation using Ac-DEVD-AMC as substrate at IC50 preincubated for 24 hrs followed by substrate addition measured after 3 hrs by fluorescence assay; format: functional, cell-based
# [24] = target: Cyclin-dependent kinase 2 (Homo sapiens) (UniProt P24941); assay: Inhibition of CDK2 in human G361 cells assessed as reduction in phosphorylation of RNA polymerase 2 at C-terminus at 15 uM incubated for 0.5 to 24 hrs by immunoblotting analysis; format: cell-based; settings: G-361; summary of the method: as §4
# [25] = target: Cyclin-dependent kinase 2 (Homo sapiens) (UniProt P24941); assay: Inhibition of CDK2 in human G361 cells assessed as reduction in phosphorylation of RNA polymerase 2 at C-terminus at 0.75 uM incubated for 0.5 to 24 hrs by immunoblotting analysis; format: cell-based; settings: G-361; summary of the method: as §4
# [26] = target: Cyclin-dependent kinase 2 (Homo sapiens) (UniProt P24941); assay: Inhibition of CDK2 in human G361 cells assessed as reduction in phosphorylation of RNA polymerase 2 at C-terminus at 0.075 to 0.75 uM incubated for 24 hrs by immunoblotting analysis; format: cell-based; settings: G-361; summary of the method: as §4
# MCF7 [27] = assay: Cell cycle arrest in BrdU pulse-labelled human MCF7 cells assessed as accumulation at late G2/M phase at 8 to […] after 24 hrs by propidium iodide staining based flow cytometry; format: functional
# MCF7 [28] = assay: Cell cycle arrest in BrdU pulse-labelled human MCF7 cells assessed as decrease in cells at S phase at 8 to […] after 24 hrs by propidium iodide staining based flow cytometry; format: functional
# MCF7 [29] = assay: Cell cycle arrest in BrdU pulse-labelled human MCF7 cells assessed as accumulation at subG1 phase at 8 to […] after 24 hrs by propidium iodide staining based flow cytometry; format: functional
# MCF7 [30] = assay: Cell cycle arrest in BrdU pulse-labelled human MCF7 cells assessed as accumulation at late S phase at 8 to […] after 24 hrs by propidium iodide staining based flow cytometry; format: functional
# [31] = target: Cyclin-dependent kinase 2 (Homo sapiens) (UniProt P24941); assay: Inhibition of CDK2 in human G361 cells assessed as reduction in phosphorylation of RNA polymerase 2 at C-terminus at 1 uM incubated for 0.5 to 24 hrs by immunoblotting analysis; format: cell-based; settings: G-361; summary of the method: as §4
# Cyclin-dependent kinase 5, sequence (Q00535 whole entry): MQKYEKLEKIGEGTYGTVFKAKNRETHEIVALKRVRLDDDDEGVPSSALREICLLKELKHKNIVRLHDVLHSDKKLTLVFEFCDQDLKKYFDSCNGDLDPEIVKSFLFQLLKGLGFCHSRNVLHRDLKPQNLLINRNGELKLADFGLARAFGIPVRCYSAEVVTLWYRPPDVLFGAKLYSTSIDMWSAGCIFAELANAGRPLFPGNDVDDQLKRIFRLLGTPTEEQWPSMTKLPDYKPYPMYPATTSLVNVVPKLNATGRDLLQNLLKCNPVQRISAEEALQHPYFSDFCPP
IC50 [4],IC50 [9],SMILES,IC50 [2],IC50 [7],IC50 (MCF7 [1]),IC50 (K562),also measured
197 nM,–,CC(C)c1n[nH]c2c(NCc3ccc(-c4ccccn4)cc3)ncnc12,875 nM,1240 nM,–,–,Activity (MCF7 [1]): Dose-dependent effect; Activity (MCF7 [3]): Active; Activity (MCF7 [5]): Active; Activity (MCF7 [6]): Active; Activity (HCT-116): Dose-dependent effect; Activity (MCF7 [8]): Active
46 nM,44 nM,CC(C)c1n[nH]c2c(NCc3ccc(-c4ccccn4)cc3)nc(N[C@@H]3CCCC[C@H]3N)nc12 (relative stereo),477 nM,427 nM,295 nM,175 nM,–
48 nM,–,CSc1nc(NCc2ccc(-c3ccccn3)cc2)c2[nH]nc(C(C)C)c2n1,1400 nM,2800 nM,819 nM,778 nM,–
70 nM,–,CC(C)c1n[nH]c2c(NCc3ccc(-c4ccccn4)cc3)nc(S(C)(=O)=O)nc12,793 nM,1140 nM,460 nM,640 nM,–
96 nM,–,CC(C)c1n[nH]c2c(NCc3ccc(-c4ccccn4)cc3)nc(N[C@H]3CC[C@H](N)CC3)nc12,745 nM,720 nM,474 nM,593 nM,Activity (G-361 [19]): Active; Activity (G-361 [20]): Active; inhibition [21]: Active; Activity (G-361 [22]): Active; Activity (G-361 [23]): Active; inhibition [24]: Active
9 nM,–,CC(C)c1n[nH]c2c(NCc3ccc(-c4ccccn4)cc3)nc(NCC(C)(C)O)nc12,48 nM,85 nM,24 nM,29 nM,Activity (G-361 [19]): Active; Activity (G-361 [20]): Active; inhibition [25]: Active; Activity (G-361 [22]): Active; Activity (G-361 [23]): Active; inhibition [26]: Active
54 nM,–,CCC(CO)Nc1nc(NCc2ccc(-c3ccccn3)cc2)c2[nH]nc(C(C)C)c2n1 (configuration not stated),67 nM,110 nM,53 nM,–,Activity (MCF7 [1]): Dose-dependent effect; Activity (MCF7 [27]): Active; Activity (MCF7 [28]): Active; Activity (MCF7 [29]): Active; Activity (MCF7 [30]): Active; Activity (HCT-116): Dose-dependent effect
61 nM,–,CC(C)c1n[nH]c2c(NCc3ccc(-c4ccccn4)cc3)nc(N3CCSCC3)nc12,873 nM,940 nM,530 nM,589 nM,–
18 nM,8 nM,CC(C)c1n[nH]c2c(NCc3ccc(-c4ccccn4)cc3)nc(NCCN)nc12,230 nM,227 nM,62 nM,63 nM,–
18 nM,–,CC(C)c1n[nH]c2c(NCc3ccc(-c4ccccn4)cc3)nc(N3CCOCC3)nc12,197 nM,270 nM,163 nM,110 nM,Activity (G-361 [19]): inactive; Activity (G-361 [20]): Active; inhibition [31]: Active; Activity (G-361 [22]): Active; Activity (G-361 [23]): inactive

# Continued, compound first:
SMILES,IC50 [4],IC50 [9],IC50 [2],IC50 [7],IC50 (MCF7 [1]),IC50 (K562),also measured
CC(C)c1n[nH]c2c(NCc3ccc(-c4ccccn4)cc3)nc(NCCN(C)C)nc12,467 nM,–,640 nM,390 nM,225 nM,125 nM,–
CC(C)c1n[nH]c2c(NCc3ccc(-c4ccccn4)cc3)nc(N3CCNCC3)nc12,50 nM,–,64 nM,88 nM,21 nM,17 nM,–
CC(C)c1n[nH]c2c(NCc3ccc(-c4ccccn4)cc3)nc(NCC(O)CN)nc12 (configuration not stated),51 nM,17 nM,1020 nM,781 nM,310 nM,700 nM,Activity (MCF7 [1]): Dose-dependent effect; Activity (MCF7 [10]): Active; Activity (MCF7 [11]): Active; Activity (MCF7 [12]): Active; Activity (MCF7 [13]): Active; Activity (HCT-116): Dose-dependent effect
COc1ccc(CNc2nc(NCc3ccc(-c4ccccn4)cc3)c3[nH]nc(C(C)C)c3n2)cc1,1480 nM,–,7490 nM,17400 nM,5300 nM,3950 nM,Activity (MCF7 [1]): Dose-dependent effect; Activity (MCF7 [14]): Active; Activity (MCF7 [15]): Active; Activity (MCF7 [16]): Active; Activity (MCF7 [17]): Active; Activity (HCT-116): Dose-dependent effect
CC(C)c1n[nH]c2c(NCc3ccc(-c4ccccn4)cc3)nc(NCCO)nc12,31 nM,49 nM,39 nM,27 nM,51 nM,38 nM,–
CC[C@H](CO)Nc1nc(NCc2ccccc2)c2[nH]nc(C(C)C)c2n1,–,–,–,–,–,–,inhibition [18]: Active
CC[C@H](CO)Nc1nc(NCc2ccc(-c3ccccn3)cc2)c2ncn(C(C)C)c2n1,–,–,503 nM,350 nM,160 nM,175 nM,–
CC(C)c1n[nH]c2c(NCc3ccc(-c4ccccn4)cc3)nc(N3CCN(CCO)CC3)nc12,132 nM,–,181 nM,350 nM,195 nM,145 nM,–
CC(C)c1n[nH]c2c(NCc3ccc(-c4ccccn4)cc3)nc(NCC(O)CO)nc12 (configuration not stated),12 nM,21 nM,72 nM,87 nM,59 nM,47 nM,–
CC[C@H](CO)Nc1nc(NCc2ccccc2)c2ncn(C(C)C)c2n1 [SELICICLIB],–,–,–,14400 nM,12200 nM,–,–
CC(C)c1n[nH]c2c(NCc3ccc(-c4ccccn4)cc3)nc(N3CCCCC3CCO)nc12 (configuration not stated),24 nM,37 nM,204 nM,142 nM,133 nM,165 nM,–
CC(C)c1n[nH]c2c(NCc3ccc(-c4ccccn4)cc3)nc(NCc3ccc(-c4ccccn4)cc3)nc12,1450 nM,3600 nM,3610 nM,7320 nM,2380 nM,2540 nM,–
